Measured values: ChEMBL document CHEMBL2169742, “Design, synthesis, and biological evaluation of novel transrepression-selective liver X receptor (LXR) ligands with 5,11-dihydro-5-methyl-11-methylene-6H-dibenz[b,e]azepin-6-one skeleton” (J Med Chem, 2012)
Activity calls are given as the source filed them. No cut-off for these calls is given here.

How the values were obtained:
[1] = target: T1, Oxysterols receptor LXR-alpha (Homo sapiens, UniProt Q13133); test: Transactivational antagonist activity at human LXRalpha transfected in HEK293 cells expressing CMX-Gal4N assessed as inhibition of T1317-induced luciferase activity after 16 hrs by reporter gene assay; type: functional, cell-based
T1 sequence (Q13133 whole entry): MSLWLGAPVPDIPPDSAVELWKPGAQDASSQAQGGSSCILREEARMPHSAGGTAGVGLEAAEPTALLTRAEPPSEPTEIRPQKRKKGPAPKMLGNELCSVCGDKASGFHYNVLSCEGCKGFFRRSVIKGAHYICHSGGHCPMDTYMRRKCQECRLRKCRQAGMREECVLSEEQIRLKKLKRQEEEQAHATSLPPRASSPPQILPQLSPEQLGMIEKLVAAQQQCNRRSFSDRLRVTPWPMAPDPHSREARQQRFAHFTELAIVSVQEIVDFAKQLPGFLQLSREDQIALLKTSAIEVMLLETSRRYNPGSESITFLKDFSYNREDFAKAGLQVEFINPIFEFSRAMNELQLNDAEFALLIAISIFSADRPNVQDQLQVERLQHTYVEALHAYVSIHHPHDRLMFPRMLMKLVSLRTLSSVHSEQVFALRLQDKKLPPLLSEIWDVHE

[2] = target: Liver X receptor (Homo sapiens) (UniProt Q13133+P55055); test: Transrepressional activity at LXR in human TPA-activated THP1 cells assessed as inhibition of LPS-induced IL6 production at 30 uM incubated for 6 hrs prior to LPS-challenge measured after 18 hrs by ELISA; type: cell-based; conditions: THP-1
Procedure, shortened: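 THP-1 cells were differentiated with 10 nM TPA for 48 h, then replated at 3 × 10⁴/well. They were pretreated with sample for 6 h before LPS (100 ng/mL). Supernatant IL-6 was measured by ELISA after 18 h.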

[3] = target: T2, Oxysterols receptor LXR-beta (Homo sapiens, UniProt P55055); test: Transactivational antagonist activity at human LXRbeta transfected in HEK293 cells expressing CMX-Gal4N assessed as inhibition of T1317-induced luciferase activity after 16 hrs by reporter gene assay; type: functional, cell-based
T2 sequence (P55055 whole entry): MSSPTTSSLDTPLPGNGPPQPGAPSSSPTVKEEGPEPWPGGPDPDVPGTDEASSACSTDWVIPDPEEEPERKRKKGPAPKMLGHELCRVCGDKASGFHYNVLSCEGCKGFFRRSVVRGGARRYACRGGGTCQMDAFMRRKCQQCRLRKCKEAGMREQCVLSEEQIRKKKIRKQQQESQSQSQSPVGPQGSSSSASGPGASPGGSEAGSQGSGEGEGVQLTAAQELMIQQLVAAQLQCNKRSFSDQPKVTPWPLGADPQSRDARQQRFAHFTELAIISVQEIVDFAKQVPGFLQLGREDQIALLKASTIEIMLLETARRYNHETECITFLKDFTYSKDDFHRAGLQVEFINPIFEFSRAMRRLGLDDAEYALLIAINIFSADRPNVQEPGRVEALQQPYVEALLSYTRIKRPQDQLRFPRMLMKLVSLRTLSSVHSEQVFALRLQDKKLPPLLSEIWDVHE

[4] = target: T2, Oxysterols receptor LXR-beta; test: Transactivational agonist activity at human LXRbeta transfected in HEK293 cells expressing CMX-Gal4N assessed as luciferase activity at 30 uM after 16 hrs by reporter gene assay; type: cell-based; conditions: hek293, 16 h
[5] = target: T1, Oxysterols receptor LXR-alpha; test: Transactivational agonist activity at human LXRalpha transfected in HEK293 cells expressing CMX-Gal4N assessed as luciferase activity at 30 uM after 16 hrs by reporter gene assay; type: cell-based; conditions: hek293, 16 h
[6] = Binding affinity to GST at 1 uM after 1 hr by fluorescence polarization assay
Procedure, shortened: (§1)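 Fluorescence polarization binding: full-length GST-hLXRα or GST was expressed in E. coli Rosetta(DE3) (0.4 mM IPTG, 15 °C, 24 h) and purified on glutathione resin. Protein dilutions, or 1 μM protein with competitor, were incubated with fluorescent probe 23 (1 μM) for 1 h at 0 °C. Buffer was 50 mM Tris-HCl, 10 mM reduced glutathione, pH 8.0; excitation 400 nm, emission 500 nm.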

[7] = target: T3, Oxysterols receptor LXR-alpha (Homo sapiens) (UniProt Q13133); test: Binding affinity to human GST-tagged LXRalpha expressed in Escherichia coli BL21(DE3) at 1 uM after 1 hr by fluorescence polarization assay; procedure, shortened: as §1
T3 sequence (whole entry): T1 sequence (Q13133 whole entry)

[8] = target: T1, Oxysterols receptor LXR-alpha; test: Transactivational agonist activity at human LXRalpha transfected in HEK293 cells expressing CMX-Gal4N assessed as luciferase activity after 16 hrs by reporter gene assay relative to N-(4-(1,1,1,3,3,3-hexafluoro-2-hydroxypropan-2-yl)phenyl)-N-methylbenzamide; type: cell-based; conditions: read-out: Efficacy
[9] = target: T2, Oxysterols receptor LXR-beta; test: Transactivational agonist activity at human LXRbeta transfected in HEK293 cells expressing CMX-Gal4N assessed as luciferase activity after 16 hrs by reporter gene assay relative to N-(4-(1,1,1,3,3,3-hexafluoro-2-hydroxypropan-2-yl)phenyl)-N-methylbenzamide; type: cell-based; conditions: read-out: Efficacy
[10] = target: T2, Oxysterols receptor LXR-beta; test: Transactivational agonist activity at human LXRbeta transfected in HEK293 cells expressing CMX-Gal4N assessed as luciferase activity after 16 hrs by reporter gene assay; type: cell-based
Procedure, shortened: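 Gal4-hLXRα or Gal4-hLXRβ chimera (15 ng) cotransfected with tk-MH100×4-luc reporter (50 ng) and CMX-β-gal (10 ng) into HEK293 cells by calcium phosphate. Luciferase was normalized to β-gal, in triplicate.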

[11] = target: T1, Oxysterols receptor LXR-alpha; test: Transactivational agonist activity at human LXRalpha transfected in HEK293 cells expressing CMX-Gal4N assessed as luciferase activity after 16 hrs by reporter gene assay; type: cell-based
[12] = target: T1, Oxysterols receptor LXR-alpha; test: Transactivational agonist activity at human LXRalpha transfected in HEK293 cells coexpressing CMX-Gal4N-DRIP205 assessed as DRIP205 recruitment at 10 uM after 16 hrs by mammalian two-hybrid assay; type: cell-based; conditions: hek293, 16 h
Procedure, shortened: (§2)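 Mammalian two-hybrid in HEK293 cells by calcium phosphate cotransfection: CMX-VP16N-hLXRα, Gal4N-fused SRC1, DRIP205, NCoR or SMRT (15 ng), tk-MH100×4-luc (50 ng) and CMX-β-gal (10 ng). Compound or DMSO added 8 h after transfection for 16 h. Luciferase was normalized to β-galactosidase, in triplicate.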

[13] = target: T3, Oxysterols receptor LXR-alpha (Homo sapiens); test: Transactivational antagonist activity at human LXRalpha transfected in HEK293 cells coexpressing CMX-Gal4N-NCoR assessed as NCoR recruitment after 16 hrs by reporter gene assay; type: functional, cell-based; procedure, shortened: as §2
[14] = target: T3, Oxysterols receptor LXR-alpha (Homo sapiens); test: Transactivational antagonist activity at human LXRalpha transfected in HEK293 cells coexpressing CMX-Gal4N-SMRT assessed as SMRT recruitment after 16 hrs by reporter gene assay; type: functional, cell-based; procedure, shortened: as §2
[15] = target: T1, Oxysterols receptor LXR-alpha; test: Transactivational agonist activity at human LXRalpha transfected in HEK293 cells coexpressing CMX-Gal4N-SRC1 assessed as SRC1 recruitment at 10 uM after 16 hrs by mammalian two-hybrid assay; type: cell-based; conditions: hek293, 16 h; procedure, shortened: as §2
[16] = tested on: Peritoneal macrophage cell; test: Inhibition of LPS-induced IL-6 production in LXRalpha,LXRbeta-deficient C57BL/6J mouse peritoneal macrophages at 10 uM incubated for 6 hrs prior to LPS-challenge measured after 18 hrs by ELISA; type: functional, cell-based
Procedure, shortened: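 Thioglycollate-elicited peritoneal macrophages came from 8–10-week LXRα/β-null mice on C57BL/6J background, harvested 4 days post-injection. They were adhered, rested 24 h and plated at 2 × 10⁵/well, then pretreated with compound 6 h before LPS 10 ng/mL. Supernatant mIL-6 was measured by ELISA after 18 h; means ± SE of ≥3 independent measurements, ANOVA.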

[17] = target: T4, Oxysterols receptor LXR-beta (Homo sapiens) (UniProt P55055); test: Transactivational antagonist activity at human LXRbeta transfected in HEK293 cells expressing CMX-Gal4N assessed as inhibition of T1317-induced luciferase activity at 30 uM after 16 hrs by reporter gene assay; type: functional, cell-based
T4 sequence (whole entry): T2 sequence (P55055 whole entry)
Procedure, shortened: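 Gal4-hLXRα or Gal4-hLXRβ chimera (15 ng) cotransfected with tk-MH100×4-luc reporter (50 ng) and CMX-β-gal (10 ng) into HEK293 cells by calcium phosphate. From 8 h post-transfection, cells got compound (0.1–30 μM) or DMSO for 16 h. Luciferase was normalized to β-gal, in triplicate.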

SMILES	IC50 [1] [µM]	IC50 [3] [µM]	Activity [4]	Activity [5]	other results
C=C1c2ccc(-c3cccc(C(=O)O)c3)cc2C(=O)N(C)c2ccc(CC)cc21	> 30	> 30	Not Active	Not Active	inhibition [2]: inactive
COc1ccc(CCc2ccc(N3C(=O)c4ccc(N(C)C)cc4C3=O)cc2)cc1					Activity [6]: inactive; Activity [7]: Active
C=C1c2ccccc2C(=O)N(C)c2ccc(N)cc21	19	27	Not Active	Not Active	
C=C1c2ccccc2C(=O)N(C)c2ccc(CCCCCCCCCCCC)cc21	> 30	> 30	Not Active	Not Active	inhibition [2]: inactive
C=C1c2ccccc2C(=O)N(C)c2ccc(C)cc21	> 10	> 10	Not Active	Not Active	
CN(C(=O)c1ccccc1)c1ccc(C(O)(C(F)(F)F)C(F)(F)F)cc1					Emax [8]: 100%; Emax [9]: 100%; EC50 [10]: 0.18 µM; EC50 [11]: 0.63 µM
CN1C(=O)c2ccccc2Oc2cc(C(O)(C(F)(F)F)C(F)(F)F)ccc21					Emax [8]: 12%; Emax [9]: 49%; EC50 [10]: 2.7 µM; EC50 [11]: 4.2 µM
C=C1c2ccccc2C(=O)N(C)c2ccc(C(C)(C)C)cc21	5.4	> 10	Not Active	Not Active	Activity [12]: Toxic; Activity [13]: Dose-dependent effect; Activity [14]: Dose-dependent effect; Activity [15]: Toxic; inhibition [16]: inactive
C=C1c2ccc(-c3ccc(C(=O)O)cc3)cc2C(=O)N(C)c2ccc(CC)cc21	1.3	9.5	Not Active	Not Active	inhibition [2]: inactive
C=C1c2ccccc2C(=O)N(C)c2ccc(C(=O)O)cc21	14	26	Not Active	Not Active	
CN1C(=O)c2ccccc2CCc2cc(C(O)(C(F)(F)F)C(F)(F)F)ccc21					Emax [8]: 117%; Emax [9]: 108%; EC50 [10]: 0.26 µM; EC50 [11]: 0.91 µM
[CH2-]c1c2ccccc2c(=O)[n+](C)c2ccc([N+](=O)[O-])cc12	6.1	13	Not Active	Not Active	
C=C1c2ccccc2C(=O)N(C)c2ccc(CO)cc21	> 10	> 10	Not Active	Not Active	
C=C1c2ccccc2C(=O)N(C)c2ccccc21	> 10	> 10			inhibition [2]: inactive
C=C1c2ccccc2C(=O)N(C)c2ccc(CCCCCC)cc21	> 10	> 10	Not Active	Not Active	
C=C1c2ccc(-c3cccc(CC(=O)O)c3)cc2C(=O)N(C)c2ccc(CC)cc21	21	27	Not Active	Not Active	
Cn1c(=O)c2ccccc2c2cc(C(O)(C(F)(F)F)C(F)(F)F)ccc21	4.1		Not Active	Not Active	inhibition [2]: inactive; inhibition [17]: inactive
C=C1c2ccccc2C(=O)N(C)c2ccc(C(C)C)cc21	1.7	> 10	Not Active	Not Active	
C=C1c2ccccc2C(=O)N(C)c2ccc(C(C)=O)cc21	4.9	7.5	Not Active	Not Active	
C=C1c2ccc(-c3ccc(CC(=O)O)cc3)cc2C(=O)N(C)c2ccc(CC)cc21	2.2	15	Not Active	Not Active	
